Positions of bridges follow the written chain, without caps; N, C: chain ends. Residues, ends and D or L forms follow the SMILES beside them.
Legend:
[1] = biological target: Sodium channel protein type 9 subunit alpha (Homo sapiens, UniProt Q15858); test: Inhibition of human Nav1.7 expressed in HEK293 cells assessed as inward peak current by ion-works quattro patch clamp electrophysiology method; type: cell-based
[2] = biological target: Sodium channel protein type 5 subunit alpha (Homo sapiens, UniProt Q14524); test: Inhibition of human Nav1.5 expressed in HEK293 cells assessed as inward peak current by ion-works quattro patch clamp electrophysiology method; type: cell-based
In short: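 Stable HEK293 line expressing human NaV1.5, recorded by population patch clamp on the IonWorks Quattro.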

Chain of Sodium channel protein type 5 subunit alpha (Q14524 whole entry): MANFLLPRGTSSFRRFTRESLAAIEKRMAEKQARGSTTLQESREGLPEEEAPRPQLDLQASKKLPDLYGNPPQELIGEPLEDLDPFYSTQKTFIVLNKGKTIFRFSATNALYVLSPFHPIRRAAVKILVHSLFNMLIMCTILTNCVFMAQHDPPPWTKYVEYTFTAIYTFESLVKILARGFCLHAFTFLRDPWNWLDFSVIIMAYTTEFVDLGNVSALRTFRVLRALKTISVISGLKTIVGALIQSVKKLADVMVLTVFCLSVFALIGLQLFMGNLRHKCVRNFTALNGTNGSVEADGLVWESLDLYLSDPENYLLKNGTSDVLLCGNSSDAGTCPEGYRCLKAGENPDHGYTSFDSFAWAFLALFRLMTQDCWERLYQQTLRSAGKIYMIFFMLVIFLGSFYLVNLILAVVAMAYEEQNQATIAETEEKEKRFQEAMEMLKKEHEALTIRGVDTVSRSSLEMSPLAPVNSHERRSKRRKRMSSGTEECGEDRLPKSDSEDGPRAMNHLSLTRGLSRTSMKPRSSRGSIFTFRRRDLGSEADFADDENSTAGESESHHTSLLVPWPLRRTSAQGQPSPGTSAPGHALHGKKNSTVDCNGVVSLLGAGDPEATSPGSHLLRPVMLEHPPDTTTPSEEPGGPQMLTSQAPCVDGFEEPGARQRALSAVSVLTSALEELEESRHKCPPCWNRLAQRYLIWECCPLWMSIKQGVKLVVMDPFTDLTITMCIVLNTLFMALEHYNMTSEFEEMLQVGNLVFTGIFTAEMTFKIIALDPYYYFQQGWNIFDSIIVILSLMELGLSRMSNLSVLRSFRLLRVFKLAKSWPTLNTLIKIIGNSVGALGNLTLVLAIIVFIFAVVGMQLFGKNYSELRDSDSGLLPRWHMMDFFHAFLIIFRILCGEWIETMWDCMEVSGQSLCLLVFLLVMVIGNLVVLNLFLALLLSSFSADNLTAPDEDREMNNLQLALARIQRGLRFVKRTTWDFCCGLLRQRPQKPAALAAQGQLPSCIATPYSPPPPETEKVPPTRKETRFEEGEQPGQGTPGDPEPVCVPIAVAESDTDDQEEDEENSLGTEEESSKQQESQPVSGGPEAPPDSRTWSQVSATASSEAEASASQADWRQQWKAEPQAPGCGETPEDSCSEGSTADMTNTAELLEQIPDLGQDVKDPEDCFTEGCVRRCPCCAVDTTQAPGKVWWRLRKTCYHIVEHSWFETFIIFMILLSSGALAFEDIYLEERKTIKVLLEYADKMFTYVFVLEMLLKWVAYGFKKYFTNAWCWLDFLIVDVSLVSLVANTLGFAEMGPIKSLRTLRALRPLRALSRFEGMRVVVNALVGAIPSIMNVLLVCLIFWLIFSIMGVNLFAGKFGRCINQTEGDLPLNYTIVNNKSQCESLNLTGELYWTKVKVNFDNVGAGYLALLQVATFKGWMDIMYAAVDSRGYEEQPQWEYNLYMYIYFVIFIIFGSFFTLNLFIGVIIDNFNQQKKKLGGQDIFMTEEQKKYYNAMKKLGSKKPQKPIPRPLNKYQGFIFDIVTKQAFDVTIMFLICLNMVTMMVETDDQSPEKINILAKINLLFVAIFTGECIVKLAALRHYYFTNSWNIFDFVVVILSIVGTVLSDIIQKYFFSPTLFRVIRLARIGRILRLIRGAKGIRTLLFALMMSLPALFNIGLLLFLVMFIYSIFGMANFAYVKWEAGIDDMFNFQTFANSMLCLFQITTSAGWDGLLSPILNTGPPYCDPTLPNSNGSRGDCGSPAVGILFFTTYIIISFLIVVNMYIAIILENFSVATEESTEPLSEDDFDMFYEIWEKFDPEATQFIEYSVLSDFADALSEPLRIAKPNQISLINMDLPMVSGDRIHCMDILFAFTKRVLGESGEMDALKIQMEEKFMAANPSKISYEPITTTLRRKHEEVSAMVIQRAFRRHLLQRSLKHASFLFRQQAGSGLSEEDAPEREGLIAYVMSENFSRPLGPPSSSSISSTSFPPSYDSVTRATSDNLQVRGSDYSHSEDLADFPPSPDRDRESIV
Chain of Sodium channel protein type 9 subunit alpha (Q15858 whole entry): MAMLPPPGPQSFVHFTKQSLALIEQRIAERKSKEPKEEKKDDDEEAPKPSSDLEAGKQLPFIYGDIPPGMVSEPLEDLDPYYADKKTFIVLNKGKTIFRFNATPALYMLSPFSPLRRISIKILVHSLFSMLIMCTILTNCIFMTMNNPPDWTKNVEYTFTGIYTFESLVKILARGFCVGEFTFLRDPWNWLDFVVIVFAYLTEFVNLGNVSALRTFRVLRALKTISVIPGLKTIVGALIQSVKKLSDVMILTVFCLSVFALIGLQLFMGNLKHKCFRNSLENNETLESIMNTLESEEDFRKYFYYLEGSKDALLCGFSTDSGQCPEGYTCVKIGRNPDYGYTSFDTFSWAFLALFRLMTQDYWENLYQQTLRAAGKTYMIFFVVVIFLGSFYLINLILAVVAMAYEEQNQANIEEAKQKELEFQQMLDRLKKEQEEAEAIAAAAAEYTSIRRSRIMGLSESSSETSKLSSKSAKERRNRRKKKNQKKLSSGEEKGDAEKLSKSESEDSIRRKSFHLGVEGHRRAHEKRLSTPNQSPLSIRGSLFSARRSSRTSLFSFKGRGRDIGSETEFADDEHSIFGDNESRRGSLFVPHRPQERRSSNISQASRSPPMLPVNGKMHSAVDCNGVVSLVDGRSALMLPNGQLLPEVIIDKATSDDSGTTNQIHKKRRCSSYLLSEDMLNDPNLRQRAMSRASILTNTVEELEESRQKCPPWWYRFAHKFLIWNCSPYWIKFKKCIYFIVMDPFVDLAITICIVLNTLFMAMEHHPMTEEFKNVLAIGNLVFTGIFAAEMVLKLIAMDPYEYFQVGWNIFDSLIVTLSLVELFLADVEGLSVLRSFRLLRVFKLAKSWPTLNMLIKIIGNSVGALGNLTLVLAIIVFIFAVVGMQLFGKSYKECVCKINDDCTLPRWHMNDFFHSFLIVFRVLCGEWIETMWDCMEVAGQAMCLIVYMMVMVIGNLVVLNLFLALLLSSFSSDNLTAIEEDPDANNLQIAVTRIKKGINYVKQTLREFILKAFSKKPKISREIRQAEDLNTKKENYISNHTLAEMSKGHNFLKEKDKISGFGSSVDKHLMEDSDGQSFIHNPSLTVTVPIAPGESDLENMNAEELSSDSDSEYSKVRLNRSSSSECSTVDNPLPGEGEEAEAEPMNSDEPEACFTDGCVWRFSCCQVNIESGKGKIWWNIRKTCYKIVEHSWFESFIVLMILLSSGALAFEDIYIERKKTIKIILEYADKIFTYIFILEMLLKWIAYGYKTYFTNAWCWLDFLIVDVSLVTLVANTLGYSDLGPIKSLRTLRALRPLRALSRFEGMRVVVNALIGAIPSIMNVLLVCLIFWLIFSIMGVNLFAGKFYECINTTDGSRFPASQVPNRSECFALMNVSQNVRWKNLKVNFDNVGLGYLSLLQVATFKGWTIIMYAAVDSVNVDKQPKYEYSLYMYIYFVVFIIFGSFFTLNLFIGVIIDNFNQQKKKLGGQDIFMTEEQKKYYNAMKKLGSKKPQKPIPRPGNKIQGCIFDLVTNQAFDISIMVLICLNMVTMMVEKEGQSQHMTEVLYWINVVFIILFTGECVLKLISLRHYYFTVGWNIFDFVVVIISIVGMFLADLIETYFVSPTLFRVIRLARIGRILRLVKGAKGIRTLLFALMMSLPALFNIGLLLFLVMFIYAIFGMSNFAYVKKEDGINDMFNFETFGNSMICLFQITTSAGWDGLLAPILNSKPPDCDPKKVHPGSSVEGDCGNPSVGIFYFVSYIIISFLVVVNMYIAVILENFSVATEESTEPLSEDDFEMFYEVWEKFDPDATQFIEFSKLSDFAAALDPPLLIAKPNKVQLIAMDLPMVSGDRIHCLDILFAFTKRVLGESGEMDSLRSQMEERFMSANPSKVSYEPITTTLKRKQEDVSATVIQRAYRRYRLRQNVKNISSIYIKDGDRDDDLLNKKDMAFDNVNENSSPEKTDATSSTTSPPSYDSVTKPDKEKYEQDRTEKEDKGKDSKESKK

Compound | IC50 [1] [nM] | IC50 [2] [nM]
CC[C@H](C)[C@@H]1NC(=O)[C@@H]2CSSC[C@@H]3NC(=O)[C@H](C(C)C)NC(=O)[C@H](CC(C)C)NC(=O)[C@H](CC(N)=O)NC(=O)[C@@H]4CCCN4C(=O)[C@H](CCCNC(=N)N)NC(=O)[C@H](CSSC[C@H](NC(=O)[C@@H](N)CC(=O)O)C(=O)N[C@@H](CC(C)C)C(=O)NCC(=O)N[C@@H](Cc4ccccc4)C(=O)N[C@@H](CCSC)C(=O)N[C@@H](CCCNC(=N)N)C(=O)N[C@@H](CCCCN)C(=O)N2)NC(=O)[C@H](CSSC[C@@H](C(=O)N[C@@H](CCCCN)C(=O)N[C@@H](Cc2ccc(O)cc2)C(=O)N[C@H](C(=O)N[C@@H](Cc2ccccc2)C(N)=O)C(C)C)NC(=O)[C@H](Cc2c[nH]c4ccccc24)NC(=O)[C@H](CCCCN)NC(=O)[C@H](Cc2cnc[nH]2)NC(=O)[C@H]([C@@H](C)O)NC(=O)[C@H](CCCNC(=N)N)NC(=O)[C@H](CO)NC3=O)NC(=O)[C@H](CCCCN)NC(=O)[C@H](CC(=O)O)NC(=O)[C@H](CCC(=O)O)NC(=O)[C@H](CC(=O)O)NC(=O)[C@@H]2CCCN2C1=O (H-DCLGFMRKCIPDEDKCCRPNLVCSRTHKWCKYVF-NH2; disulfide 2-17, 9-23, 16-30) | 280 | > 5000
CC[C@H](C)[C@@H]1NC(=O)[C@H]2CSSC[C@H]3NC(=O)[C@H](C(C)C)NC(=O)[C@H](CC(C)C)NC(=O)[C@H](CC(N)=O)NC(=O)[C@@H]4CCCN4C(=O)[C@H](CCCNC(=N)N)NC(=O)[C@H](CSSC[C@H](NC(=O)[C@@H](N)CC(=O)O)C(=O)N[C@@H](CC(C)C)C(=O)NCC(=O)N[C@@H](Cc4ccccc4)C(=O)N[C@@H](CCSC)C(=O)N[C@@H](CCCNC(=N)N)C(=O)N[C@@H](CCCCN)C(=O)N2)NC(=O)[C@@H](CSSC[C@@H](C(=O)N[C@@H](CCCCN)C(=O)N[C@@H](Cc2ccc(O)cc2)C(=O)N[C@H](C(=O)N[C@@H](Cc2ccccc2)C(N)=O)C(C)C)NC(=O)[C@H](Cc2c[nH]c4ccccc24)NC(=O)[C@H](CCCCN)NC(=O)[C@H](C)NC(=O)[C@H]([C@@H](C)O)NC(=O)[C@H](CCCNC(=N)N)NC(=O)[C@H](CO)NC3=O)NC(=O)[C@H](CCCCN)NC(=O)[C@H](CC(=O)O)NC(=O)[C@H](CC(N)=O)NC(=O)[C@H](CC(=O)O)NC(=O)[C@@H]2CCCN2C1=O | 970 | > 5000
CC[C@H](C)[C@@H]1NC(=O)[C@@H]2CSSC[C@@H]3NC(=O)[C@H](C(C)C)NC(=O)[C@H](CC(C)C)NC(=O)[C@H](CC(N)=O)NC(=O)[C@@H]4CCCN4C(=O)[C@H](CCCNC(=N)N)NC(=O)[C@H](CSSC[C@H](NC(=O)[C@@H](N)CC(=O)O)C(=O)N[C@@H](CC(C)C)C(=O)NCC(=O)N[C@@H](Cc4ccccc4)C(=O)N[C@@H](CCSC)C(=O)N[C@@H](CCCNC(=N)N)C(=O)N[C@@H](CCCCN)C(=O)N2)NC(=O)[C@H](CSSC[C@@H](C(=O)N[C@@H](CCCCN)C(=O)N[C@@H](Cc2ccc(O)cc2)C(=O)N[C@H](C(=O)N[C@@H](Cc2ccccc2)C(N)=O)C(C)C)NC(=O)[C@H](Cc2c[nH]c4ccccc24)NC(=O)[C@H](CCCCN)NC(=O)[C@H](Cc2cnc[nH]2)NC(=O)[C@H](CCCCN)NC(=O)[C@H](CCCNC(=N)N)NC(=O)[C@H](CO)NC3=O)NC(=O)[C@H](CCCCN)NC(=O)[C@H](CC(=O)O)NC(=O)[C@H](CC(N)=O)NC(=O)[C@H](CC(=O)O)NC(=O)[C@@H]2CCCN2C1=O (H-DCLGFMRKCIPDNDKCCRPNLVCSRKHKWCKYVF-NH2; disulfide 2-17, 9-23, 16-30) | 40 | > 5000
CC[C@H](C)[C@@H]1NC(=O)[C@@H]2CSSC[C@@H]3NC(=O)[C@H](C(C)C)NC(=O)[C@H](CC(C)C)NC(=O)[C@H](CC(N)=O)NC(=O)[C@@H]4CCCN4C(=O)[C@H](CCCNC(=N)N)NC(=O)[C@H](CSSC[C@H](NC(=O)[C@@H](N)CC(=O)O)C(=O)N[C@@H](CC(C)C)C(=O)NCC(=O)N[C@@H](Cc4ccccc4)C(=O)N[C@@H](CCSC)C(=O)N[C@@H](CCC(=O)O)C(=O)N[C@@H](CCCCN)C(=O)N2)NC(=O)[C@H](CSSC[C@@H](C(=O)N[C@@H](CCCCN)C(=O)N[C@@H](Cc2ccc(O)cc2)C(=O)N[C@H](C(=O)N[C@@H](Cc2ccccc2)C(N)=O)C(C)C)NC(=O)[C@H](Cc2c[nH]c4ccccc24)NC(=O)[C@H](CCCCN)NC(=O)[C@H](Cc2cnc[nH]2)NC(=O)[C@H]([C@@H](C)O)NC(=O)[C@H](CCCNC(=N)N)NC(=O)[C@H](CO)NC3=O)NC(=O)[C@H](CCCCN)NC(=O)[C@H](CC(=O)O)NC(=O)[C@H](CC(N)=O)NC(=O)[C@H](CC(=O)O)NC(=O)[C@@H]2CCCN2C1=O (H-DCLGFMEKCIPDNDKCCRPNLVCSRTHKWCKYVF-NH2; disulfide 2-17, 9-23, 16-30) | 860 | > 5000
CC[C@H](C)[C@@H]1NC(=O)[C@@H]2CSSC[C@@H]3NC(=O)[C@H](C(C)C)NC(=O)[C@H](CC(C)C)NC(=O)[C@H](CC(N)=O)NC(=O)[C@@H]4CCCN4C(=O)[C@H](CCCNC(=N)N)NC(=O)[C@H](CSSC[C@H](NC(=O)[C@@H](N)CC(=O)O)C(=O)N[C@@H](CC(C)C)C(=O)NCC(=O)N[C@@H](Cc4ccccc4)C(=O)N[C@@H](CCSC)C(=O)N[C@@H](CCCNC(=N)N)C(=O)N[C@@H](CCCCN)C(=O)N2)NC(=O)[C@H](CSSC[C@@H](C(=O)N[C@@H](CCCCN)C(=O)N[C@@H](Cc2ccc(O)cc2)C(=O)N[C@H](C(=O)N[C@@H](CCC(=O)O)C(N)=O)C(C)C)NC(=O)[C@H](Cc2c[nH]c4ccccc24)NC(=O)[C@H](CCCCN)NC(=O)[C@H](Cc2cnc[nH]2)NC(=O)[C@H]([C@@H](C)O)NC(=O)[C@H](CCCNC(=N)N)NC(=O)[C@H](CO)NC3=O)NC(=O)[C@H](CCCCN)NC(=O)[C@H](CC(=O)O)NC(=O)[C@H](CC(N)=O)NC(=O)[C@H](CC(=O)O)NC(=O)[C@@H]2CCCN2C1=O (H-DCLGFMRKCIPDNDKCCRPNLVCSRTHKWCKYVE-NH2; disulfide 2-17, 9-23, 16-30) | > 5000 | > 5000
CC[C@H](C)[C@@H]1NC(=O)[C@@H]2CSSC[C@@H]3NC(=O)[C@H](C(C)C)NC(=O)[C@H](CC(C)C)NC(=O)[C@H](CC(N)=O)NC(=O)[C@@H]4CCCN4C(=O)[C@H](CCCNC(=N)N)NC(=O)[C@H](CSSC[C@H](NC(=O)[C@@H](N)CC(=O)O)C(=O)N[C@@H](CC(C)C)C(=O)NCC(=O)N[C@@H](Cc4ccccc4)C(=O)N[C@@H](CCSC)C(=O)N[C@@H](CCCNC(=N)N)C(=O)N[C@@H](CCCCN)C(=O)N2)NC(=O)[C@H](CSSC[C@@H](C(=O)N[C@@H](CCCCN)C(=O)N[C@@H](Cc2ccc(O)cc2)C(=O)N[C@H](C(=O)N[C@@H](Cc2ccccc2)C(N)=O)C(C)C)NC(=O)[C@H](Cc2c[nH]c4ccccc24)NC(=O)[C@H](CCCNC(=N)N)NC(=O)[C@H](Cc2cnc[nH]2)NC(=O)[C@H]([C@@H](C)O)NC(=O)[C@H](CCCNC(=N)N)NC(=O)[C@H](CO)NC3=O)NC(=O)[C@H](CCCCN)NC(=O)[C@H](CC(=O)O)NC(=O)[C@H](CC(N)=O)NC(=O)[C@H](CC(=O)O)NC(=O)[C@@H]2CCCN2C1=O | 90 | > 5000
CC[C@H](C)[C@@H]1NC(=O)[C@@H]2CSSC[C@@H]3NC(=O)[C@H](C(C)C)NC(=O)[C@H](CC(C)C)NC(=O)[C@H](CC(N)=O)NC(=O)[C@@H]4CCCN4C(=O)[C@H](CCCNC(=N)N)NC(=O)[C@H](CSSC[C@H](NC(=O)[C@@H](N)CC(=O)O)C(=O)N[C@@H](CC(C)C)C(=O)NCC(=O)N[C@@H](Cc4ccccc4)C(=O)N[C@@H](Cc4cc5ccccc5[nH]4)C(=O)N[C@@H](CCCNC(=N)N)C(=O)N[C@@H](CCCCN)C(=O)N2)NC(=O)[C@H](CSSC[C@@H](C(=O)N[C@@H](CCCCN)C(=O)N[C@@H](Cc2ccc(O)cc2)C(=O)N[C@H](C(=O)N[C@@H](Cc2ccccc2)C(N)=O)C(C)C)NC(=O)[C@H](Cc2c[nH]c4ccccc24)NC(=O)[C@H](CCCCN)NC(=O)[C@H](Cc2cnc[nH]2)NC(=O)[C@H]([C@@H](C)O)NC(=O)[C@H](CCCNC(=N)N)NC(=O)[C@H](CO)NC3=O)NC(=O)[C@H](CCCCN)NC(=O)[C@H](CC(=O)O)NC(=O)[C@H](CC(N)=O)NC(=O)[C@H](CC(=O)O)NC(=O)[C@@H]2CCCN2C1=O | 30 | 3400
CC[C@H](C)[C@@H]1NC(=O)[C@@H]2CSSC[C@@H]3NC(=O)[C@H](C(C)C)NC(=O)[C@H](CC(C)C)NC(=O)[C@H](CC(N)=O)NC(=O)[C@@H]4CCCN4C(=O)[C@H](CCCNC(=N)N)NC(=O)[C@H](CSSC[C@H](NC(=O)[C@@H](N)CC(=O)O)C(=O)N[C@@H](CC(C)C)C(=O)NCC(=O)N[C@@H](Cc4ccccc4)C(=O)N[C@@H](CCSC)C(=O)N[C@@H](CCCNC(=N)N)C(=O)N[C@@H](CCCCN)C(=O)N2)NC(=O)[C@H](CSSC[C@@H](C(=O)N[C@@H](CCCCN)C(=O)N[C@@H](Cc2ccc(O)cc2)C(=O)N[C@H](C(=O)N[C@@H](Cc2ccccc2)C(N)=O)C(C)C)NC(=O)[C@H](Cc2c[nH]c4ccccc24)NC(=O)[C@H](CCCCN)NC(=O)[C@H](CCC(=O)O)NC(=O)[C@H]([C@@H](C)O)NC(=O)[C@H](CCCNC(=N)N)NC(=O)[C@H](CO)NC3=O)NC(=O)[C@H](CCCCN)NC(=O)[C@H](CC(=O)O)NC(=O)[C@H](CC(N)=O)NC(=O)[C@H](CC(=O)O)NC(=O)[C@@H]2CCCN2C1=O (H-DCLGFMRKCIPDNDKCCRPNLVCSRTEKWCKYVF-NH2; disulfide 2-17, 9-23, 16-30) | > 5000 | > 5000
